# Measured values: ChEMBL document CHEMBL3046481, “Design, synthesis, and bioactivity study of novel benzoylpyridazyl ureas” (2009)
# Assays:
# Format in all cases: functional
# Mythimna separata [1] = assay: Larvicidal activity against fourth-instar larval stage of Mythimna separata (Oriental armyworm) in compound pretreated corn leaves assessed as mortality at 200 mg/l at 25 +/-1 degC measured after 4 days
# Summary of the method: (§1)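 Insects were laboratory-reared and the bioassay was repeated at 25 ± 1 °C as statistics required. Larvae were scored dead or alive, and mortality was corrected with Abbott's formula. Results are given as percentage mortality on a 0–100 scale, where 0 is no activity and 100 is total kill. Hexaflumuron was run under the same conditions as the reference.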
# Mythimna separata [2] = assay: Larvicidal activity against fourth-instar larval stage of Mythimna separata (Oriental armyworm) in compound pretreated corn leaves assessed as mortality at 50 mg/l at 25 +/-1 degC measured after 4 days; summary of the method: as §1
# Mythimna separata [3] = assay: Larvicidal activity against fourth-instar larval stage of Mythimna separata (Oriental armyworm) in compound pretreated corn leaves assessed as mortality at 100 mg/l at 25 +/-1 degC measured after 4 days; summary of the method: as §1
# Culex pipiens pallens [4] = assay: Larvicidal activity against fourth-instar larval stage of Culex pipiens pallens (mosquito) assessed as mortality at 2 mg/l at 25 +/-1 degC measured after 8 days; details: 192 h; summary of the method: as §1
# Mythimna separata [5] = assay: Larvicidal activity against fourth-instar larval stage of Mythimna separata (Oriental armyworm) in compound pretreated corn leaves assessed as mortality at 10 mg/l at 25 +/-1 degC measured after 4 days; summary of the method: as §1
# Culex pipiens pallens [6] = assay: Larvicidal activity against fourth-instar larval stage of Culex pipiens pallens (mosquito) assessed as mortality at 0.25 mg/l at 25 +/-1 degC measured after 8 days; details: 192 h; summary of the method: as §1
# Culex pipiens pallens [7] = assay: Larvicidal activity against fourth-instar larval stage of Culex pipiens pallens (mosquito) assessed as mortality at 1 mg/l at 25 +/-1 degC measured after 8 days; details: 192 h; summary of the method: as §1
# Mythimna separata [8] = assay: Larvicidal activity against fourth-instar larval stage of Mythimna separata (Oriental armyworm) in compound pretreated corn leaves assessed as mortality at 25 mg/l at 25 +/-1 degC measured after 4 days; summary of the method: as §1
Compound,mortality at 200 µg/mL (Mythimna separata [1]) [%],mortality at 2 µg/mL (Culex pipiens pallens [4]) [%],other results
CCCCSc1ccc(NC(=O)NC(=O)c2c(F)cccc2F)nn1,100,–,mortality at 50 µg/mL (Mythimna separata [2]): 90%; mortality at 100 µg/mL (Mythimna separata [3]): 100%
O=C(NC(=O)c1c(F)cccc1F)Nc1ccc(Oc2ccccc2Cl)nn1,20,40,–
O=C(NC(=O)c1c(F)cccc1F)Nc1ccc(Sc2ccccc2)nn1,20,–,–
O=C(NC(=O)c1c(F)cccc1F)Nc1ccc(OCc2ccc(Cl)cc2)nn1,10,10,–
O=C(NC(=O)c1c(F)cccc1F)Nc1ccc(Oc2ccc(Cl)cc2)nn1,10,20,–
CC(C)Oc1ccc(NC(=O)NC(=O)c2c(F)cccc2F)nn1,100,10,mortality at 50 µg/mL (Mythimna separata [2]): 70%; mortality at 100 µg/mL (Mythimna separata [3]): 100%
COc1ccc(Oc2ccc(NC(=O)NC(=O)c3c(F)cccc3F)nn2)cc1,10,10,–
O=C(NC(=O)c1c(F)cccc1F)Nc1cc(Cl)c(OC(F)(F)C(F)F)c(Cl)c1 [HEXAFLUMURON],–,–,mortality at 10 µg/mL (Mythimna separata [5]): 80%; mortality at 0.25 µg/mL (Culex pipiens pallens [6]): 100%
O=C(NC(=O)c1c(F)cccc1F)Nc1ccc(Oc2c(Cl)cc(Cl)cc2Cl)nn1,–,20,mortality at 100 µg/mL (Mythimna separata [3]): 10%
O=C(NC(=O)c1c(F)cccc1F)Nc1ccc(Oc2ccc(Cl)cc2Cl)nn1,20,60,–
Cc1ccc(Oc2ccc(NC(=O)NC(=O)c3c(F)cccc3F)nn2)cc1,0,0,–
Cc1ccc(NC(=O)NC(=O)c2c(F)cccc2F)nn1,10,20,–
O=C(NC(=O)c1c(F)cccc1F)Nc1ccc(OCC(F)(F)F)nn1,–,–,mortality at 10 µg/mL (Mythimna separata [5]): 80%; mortality at 1 µg/mL (Culex pipiens pallens [7]): 30%; mortality at 25 µg/mL (Mythimna separata [8]): 100%
CCOc1ccc(NC(=O)NC(=O)c2c(F)cccc2F)nn1,100,20,mortality at 50 µg/mL (Mythimna separata [2]): 80%; mortality at 100 µg/mL (Mythimna separata [3]): 100%
O=C(NC(=O)c1c(F)cccc1F)Nc1ccc(Oc2ccc(Br)cc2)nn1,30,100,mortality at 1 µg/mL (Culex pipiens pallens [7]): 90%
